Series [1] deals with Trypanosoma brucei brucei. The experiment in a line: Activity of histidine tagged recombinant Trypanosoma brucei brucei type 1 nitroreductase assessed as NADH oxidation at 100 uM by spectrophotometry method. In short, it runs like this:
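Purified recombinant his-tagged T. b. brucei type I nitroreductase. Each nitrotriazole substrate at 100 µM with NADH at 100 µM. NADH oxidation followed spectrophotometrically at 340 nm. Specific activity expressed as nmol NADH oxidized per min per mg enzyme.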

Series [2] deals with Trypanosoma cruzi. The experiment in a line: Activity of histidine tagged recombinant Trypanosoma cruzi type 1 nitroreductase assessed as NADH oxidation at 100 uM by spectrophotometry method. The essentials: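 Purified recombinant T. cruzi type I nitroreductase, prepared and assayed per earlier work. Specific activity expressed as NADH oxidized per min per mg protein.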
The subject of series [3] is Mus musculus. The series can be described thus: Toxicity in Balb/c mouse infected with firefly luciferase expressing trypamastigote forms of transgenic Trypanosoma cruzi Y at 15 mg/kg/day, ip dosed for 10 days. In kind it is organism-based. Particulars: in vivo, 240 h.
In series [4] the test system is Trypanosoma cruzi. The experiment in a line: Antichagasic activity against amastigote forms of Trypanosoma cruzi Tulahuen C4 assessed as inhibition of growth. The class given is functional, organism-based. The essentials:
(§1)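 Parasite growth assay run in 96-well format per an earlier protocol. Dose–response curves were constructed, and the 50% growth-inhibitory concentration was calculated by linear regression from the sigmoidal dose–inhibition curves.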

The subject of series [5] is Trypanosoma brucei rhodesiense. The experiment in a line: Antitrypanosomal activity against bloodstream trypomastigote forms of Trypanosoma brucei rhodesiense STIB 900 assessed as inhibition of growth. The class given is functional, organism-based. In short, it runs like this:
as §1

Series [6] deals with Trypanosoma brucei brucei. The experiment in a line: Antimicrobial activity against bloodstream forms of Trypanosoma brucei brucei overexpressing type I nitroreductase assessed as reduction in cell viability after 3 days by alamar blue assay in presence of tetracycline. In kind it is functional, organism-based. As to conditions: 72 h. (Alamar Blue is a resazurin reagent that responds to reducing activity.)

A short description of series [7]: Selectivity index, ratio of IC50 for rat L6 cells to IC50 for bloodstream trypomastigote forms of Trypanosoma brucei rhodesiense STIB 900.
In series [8] the test system is Trypanosoma brucei brucei. The series can be described thus: Antimicrobial activity against bloodstream forms of Trypanosoma brucei brucei overexpressing type I nitroreductase assessed as reduction in cell viability after 3 days by alamar blue assay in absence of tetracycline. In kind it is functional, organism-based. Particulars: 72 h.
For series [9], the system named is Leishmania donovani. The series can be described thus: Antileishmanial activity against axenic amastigote forms of Leishmania donovani MHOM/ET/67/L82 assessed as inhibition of growth. In kind it is functional, organism-based. In short, it runs like this:
as §1

Series [10] deals with Trypanosoma brucei brucei. The experiment in a line: Antimicrobial activity against bloodstream forms of Trypanosoma brucei brucei assessed as reduction in cell viability after 3 days by alamar blue assay. The class given is functional, organism-based. As to conditions: 72 h.
In series [11] the test system is L6. The series can be described thus: Cytotoxicity against rat L6 cells assessed as cell viability. The class given is cell-based.
The nature of series [12]: Selectivity index, ratio of IC50 for rat L6 cells to IC50 for amastigote forms of Trypanosoma cruzi Tulahuen C4.
A short description of series [13]: Selectivity index, ratio of IC50 for rat L6 cells to IC50 for amastigote forms of Leishmania donovani MHOM/ET/67/L82.
Series [14] relates to Trypanosoma cruzi. The series can be described thus: Antichagasic activity against firefly luciferase expressing trypamastigote forms of transgenic Trypanosoma cruzi Y infected in Balb/c mouse assessed as reduction in parasite level at 15 mg/kg/day, ip dosed for 10 days by luciferase reporter gene assay. The class given is functional. Particulars: 240 h. The essentials:
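Balb/c mice were infected with luciferase-expressing T. cruzi Y trypomastigotes and imaged at baseline after i.p. D-luciferin 150 mg/kg in PBS. Ratio = post-treatment / pre-treatment luciferase signal per animal; group mean ± SD.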
For orientation: A reporter such as luciferase makes a cellular process visible.

Series [15] relates to Trypanosoma brucei brucei. The series can be described thus: Ratio of IC50 for bloodstream forms of Trypanosoma brucei brucei overexpressing type I nitroreductase in absence of tetracycline to IC50 for bloodstream forms of Trypanosoma brucei brucei overexpressing type I nitroreductase in presence of tetracycline. In kind it is functional.
For series [16], the target named is T1, Cytochrome P450 2C8 (Homo sapiens, UniProt P10632).
T1 sequence (P10632 whole entry): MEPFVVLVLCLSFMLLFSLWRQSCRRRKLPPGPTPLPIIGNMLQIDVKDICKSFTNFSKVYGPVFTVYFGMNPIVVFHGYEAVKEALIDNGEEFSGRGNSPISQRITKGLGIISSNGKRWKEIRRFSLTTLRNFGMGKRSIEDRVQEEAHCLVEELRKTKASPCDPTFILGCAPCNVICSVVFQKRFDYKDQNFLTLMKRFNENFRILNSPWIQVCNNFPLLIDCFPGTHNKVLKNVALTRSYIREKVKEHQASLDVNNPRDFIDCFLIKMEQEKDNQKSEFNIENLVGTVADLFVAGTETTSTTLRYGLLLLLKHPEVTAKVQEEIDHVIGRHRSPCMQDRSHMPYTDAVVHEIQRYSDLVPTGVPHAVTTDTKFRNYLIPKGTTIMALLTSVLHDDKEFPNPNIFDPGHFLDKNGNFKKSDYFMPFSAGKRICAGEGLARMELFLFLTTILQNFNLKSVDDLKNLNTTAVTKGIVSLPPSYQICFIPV
The series can be described thus: Inhibition of CYP2C8 in human Liver microsomes after 5 mins by LC-MS/MS method. For orientation: Microsomes from liver hold many membrane-bound enzymes, among them those of drug oxidation.

Series [17] addresses Cytochrome P450 3A4 (Homo sapiens, UniProt P08684). The series can be described thus: Inhibition of CYP3A4 in human Liver microsomes after 5 mins by LC-MS/MS method.
In series [18] the target is Cytochrome P450 2C9 (Homo sapiens, UniProt P11712). The experiment in a line: Inhibition of CYP2C9 in human Liver microsomes after 5 mins by LC-MS/MS method.
In series [19] the target is Cytochrome P450 2D6 (Homo sapiens, UniProt P10635). The series can be described thus: Inhibition of CYP2D6 in human Liver microsomes after 5 mins by LC-MS/MS method.
A short description of series [20]: Efflux ratio of permeability from basolateral to apical side over apical to basolateral side in human Caco2 cells after 2 hrs by LC-MS/MS method. Particulars: Caco-2.
The target of series [21] is Cytochrome P450 2C19 (Homo sapiens, UniProt P33261). The series can be described thus: Inhibition of CYP2C19 in human Liver microsomes after 35 mins by LC-MS/MS method.

A value given as a limit tells only on which side of the number the result lay.

Sequence of Cytochrome P450 3A4 (P08684 whole entry): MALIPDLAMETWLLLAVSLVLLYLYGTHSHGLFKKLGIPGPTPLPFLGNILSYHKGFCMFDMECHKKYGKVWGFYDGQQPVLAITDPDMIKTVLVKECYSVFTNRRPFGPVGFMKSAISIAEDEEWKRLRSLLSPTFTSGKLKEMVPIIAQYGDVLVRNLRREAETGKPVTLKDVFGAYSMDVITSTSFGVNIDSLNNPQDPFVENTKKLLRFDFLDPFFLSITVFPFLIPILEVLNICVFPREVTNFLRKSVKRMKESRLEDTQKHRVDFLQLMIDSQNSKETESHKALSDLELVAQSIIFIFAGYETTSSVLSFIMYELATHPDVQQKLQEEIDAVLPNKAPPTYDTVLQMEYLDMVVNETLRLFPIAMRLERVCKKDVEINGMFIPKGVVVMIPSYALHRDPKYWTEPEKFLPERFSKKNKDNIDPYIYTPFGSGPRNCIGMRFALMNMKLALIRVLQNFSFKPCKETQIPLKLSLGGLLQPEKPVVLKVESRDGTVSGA
Sequence of Cytochrome P450 2C9 (P11712 whole entry): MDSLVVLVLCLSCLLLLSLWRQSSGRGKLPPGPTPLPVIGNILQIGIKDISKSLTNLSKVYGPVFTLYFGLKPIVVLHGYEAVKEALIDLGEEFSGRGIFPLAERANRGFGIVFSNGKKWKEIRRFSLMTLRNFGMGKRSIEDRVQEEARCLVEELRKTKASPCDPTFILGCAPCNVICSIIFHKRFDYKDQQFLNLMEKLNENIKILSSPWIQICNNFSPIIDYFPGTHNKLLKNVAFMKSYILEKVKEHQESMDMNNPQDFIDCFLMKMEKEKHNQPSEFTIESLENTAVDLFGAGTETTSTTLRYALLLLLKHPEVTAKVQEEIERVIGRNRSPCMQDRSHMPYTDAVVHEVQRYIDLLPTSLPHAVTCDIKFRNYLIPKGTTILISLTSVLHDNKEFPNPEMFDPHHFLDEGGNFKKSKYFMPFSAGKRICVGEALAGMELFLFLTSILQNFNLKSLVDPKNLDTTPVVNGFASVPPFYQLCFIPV
Sequence of Cytochrome P450 2D6 (P10635 whole entry): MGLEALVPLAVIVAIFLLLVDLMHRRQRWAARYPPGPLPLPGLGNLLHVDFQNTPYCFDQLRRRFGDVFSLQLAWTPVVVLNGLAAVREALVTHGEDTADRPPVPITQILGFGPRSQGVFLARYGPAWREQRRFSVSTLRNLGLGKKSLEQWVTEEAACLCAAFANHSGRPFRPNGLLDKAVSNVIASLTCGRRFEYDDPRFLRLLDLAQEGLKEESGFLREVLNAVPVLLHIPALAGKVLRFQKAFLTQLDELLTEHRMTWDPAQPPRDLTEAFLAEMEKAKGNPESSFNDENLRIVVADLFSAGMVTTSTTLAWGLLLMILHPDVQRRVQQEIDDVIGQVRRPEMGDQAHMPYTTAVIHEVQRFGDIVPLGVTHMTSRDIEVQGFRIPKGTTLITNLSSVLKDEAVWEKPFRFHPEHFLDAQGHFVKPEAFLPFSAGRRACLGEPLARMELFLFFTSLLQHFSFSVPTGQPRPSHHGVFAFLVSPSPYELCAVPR
Sequence of Cytochrome P450 2C19 (P33261 whole entry): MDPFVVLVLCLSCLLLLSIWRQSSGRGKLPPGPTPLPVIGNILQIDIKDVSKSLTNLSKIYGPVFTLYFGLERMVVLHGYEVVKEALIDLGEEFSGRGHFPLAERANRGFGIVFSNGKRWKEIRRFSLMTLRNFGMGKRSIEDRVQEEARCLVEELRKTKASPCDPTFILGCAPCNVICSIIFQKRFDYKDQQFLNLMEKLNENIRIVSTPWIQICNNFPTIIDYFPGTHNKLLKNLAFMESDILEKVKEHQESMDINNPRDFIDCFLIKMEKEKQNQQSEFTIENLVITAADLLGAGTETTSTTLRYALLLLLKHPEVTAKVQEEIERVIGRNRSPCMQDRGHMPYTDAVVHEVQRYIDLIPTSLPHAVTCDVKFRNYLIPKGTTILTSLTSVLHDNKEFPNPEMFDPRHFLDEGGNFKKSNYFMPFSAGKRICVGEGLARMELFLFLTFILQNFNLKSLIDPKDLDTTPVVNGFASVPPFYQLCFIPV

What is called IC50 is the concentration that gives 50% inhibition. By inhibition in vivo is commonly meant the percentage by which the read-out fell short of the control. With `O=C(Cn1cnc([N+](=O)[O-])n1)N1CCN(c2ccc(Cl)c(Cl)c2)CC1`, the figures for the Activity in [1], in [2] and in series [3] were 2320 nmol/min/mg, 753 nmol/min/mg and “Non-toxic”, respectively. For the same compound, the IC50 in [4] was 0.169 µM; in series [5], 4.48 µM; in series [6], 0.65 µM; in [8], 7.97 µM; in series [9] it was 1.22 µM; in [10], 4.73 µM. Moreover, the IC50 in series [11] was 108 µM. For the same compound, the selectivity ratio in series [7] (L6 cells) was 24; in [12] (L6 cells), 641; in series [13] (L6 cells), 89. Moreover, the inhibition in vivo at 15 mg/kg/day in [14] is 77%. Moreover, the “Ratio IC50” value in series [15] amounted to 12.3.
What is called efflux ratio is a quotient of directional permeabilities that is used to spot active efflux. On to `O=C(Cn1cnc([N+](=O)[O-])n1)N1CCN(Cc2ccc(Cl)c(Cl)c2)CC1`, for which the Activity was determined as 3730 nmol/min/mg in series [1] and 745 nmol/min/mg in [2]. Moreover, the IC50 in series [16] was greater than 20 µM; in series [17], greater than 20 µM; in [4], 0.298 µM; in series [18], greater than 20 µM; in [5], 0.231 µM; in [6], 0.58 µM. Moreover, the IC50 in [8] was 4.13 µM; in [9], 8.13 µM; in series [10], 3.59 µM; in [11] it was 59.9 µM; in series [19], greater than 20 µM; in [21] it was greater than 20 µM. For the same compound, the selectivity ratio in series [7] (l6) was 260; in series [12] (l6) it was 201; in series [13] (l6), 7.36. Besides, the efflux ratio at 2 h in series [20] was determined as 0.91. Besides, in series [15], the “Ratio IC50” value amounted to 7.2.

These data come from ChEMBL document CHEMBL3632593, “3-Nitrotriazole-based piperazides as potent antitrypanosomal agents” (Eur J Med Chem, 2015).
